How the values were obtained:
Type in all cases: functional, cell-based
HepG2 = assay: Antiproliferative activity against human HepG2 cells after 24 hrs by MTT assay; conditions: HepG2, 24 h
Summary of the method: (§1)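 MTT proliferation assay on HUVECs and on HepG2, A375, U251, B16 and HCT116 cells. Results reported as IC50.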

A-375 = assay: Antiproliferative activity against human A375 cells after 24 hrs by MTT assay; conditions: A-375, 24 h; summary of the method: as §1
B16 = assay: Antiproliferative activity against mouse B16 cells after 24 hrs by MTT assay; conditions: B16, 24 h; summary of the method: as §1
[1] = Antiproliferative activity against human HCT116 cells after 24 hrs by MTT assay; conditions: HCT-116, 24 h; summary of the method: as §1
U-251 = assay: Antiproliferative activity against human U251 cells after 24 hrs by MTT assay; conditions: U-251, 24 h; summary of the method: as §1
HUVEC = assay: Antiproliferative activity against HUVEC after 24 hrs by MTT assay; conditions: Homo sapiens; summary of the method: as §1

Row | Compound | IC50 (HepG2) [µM] | IC50 (A-375) [µM] | IC50 (B16) [µM] | IC50 (U-251) [µM] | IC50 [1] [µM] | IC50 (HUVEC) [µM]
1 | CC1(C)C=Cc2c(ccc3c(=O)c(-c4ccc(O)cc4)coc23)O1 | > 10 | > 10 | > 10 | > 10 | > 10 | > 10
2 | CC1(C)C=Cc2c(ccc3c(=O)c(-c4ccc(Cl)c(C(F)(F)F)c4)coc23)O1 | > 10 | > 10 | > 10 | > 10 | > 10 | > 10
3 | COc1ccccc1-c1coc2c3c(ccc2c1=O)OC(C)(C)C=C3 | > 10 | > 10 | > 10 | > 10 | > 10 | > 10
4 | CC1(C)C=Cc2c(ccc3c(=O)c(-c4ccc5c(c4)OCO5)coc23)O1 | > 10 | > 10 | > 10 | > 10 | > 10 | > 10
5 | COc1ccc(-c2coc3c4c(ccc3c2=O)OC(C)(C)C=C4)c(OC)c1 | > 10 | > 10 | > 10 | > 10 | > 10 | > 10
6 | COc1ccc(-c2coc3c4c(ccc3c2=O)OC(C)(C)C=C4)c(OC)c1OC | > 10 | > 10 | > 10 | > 10 | > 10 | > 10
7 | CC1(C)C=Cc2c(ccc3c(=O)c(-c4ccc(C(F)(F)F)cc4)coc23)O1 | > 10 | 7.25 | 1.91 | 5.85 | 7 | > 10
8 | COc1ccc(-c2coc3c4c(ccc3c2=O)OC(C)(C)C=C4)cc1 | > 10 | > 10 | > 10 | > 10 | > 10 | > 10
9 | CC1(C)C=Cc2c(ccc3c(=O)c(-c4ccc(C(F)(F)F)cc4Cl)coc23)O1 | > 10 | 8.9 | 3.55 | 2.5 | 3.8 | > 10
10 | COc1cccc(-c2coc3c4c(ccc3c2=O)OC(C)(C)C=C4)c1F | > 10 | > 10 | > 10 | > 10 | > 10 | > 10
11 | CCOc1ccccc1-c1coc2c3c(ccc2c1=O)OC(C)(C)C=C3 | > 10 | > 10 | > 10 | > 10 | > 10 | > 10
12 | COc1cc(-c2coc3c4c(ccc3c2=O)OC(C)(C)C=C4)cc(OC)c1OC | > 10 | > 10 | > 10 | > 10 | > 10 | > 10
13 | CC1(C)C=Cc2c(ccc3c(=O)c(-c4ccc(C=O)cc4)coc23)O1 | > 10 | > 10 | > 10 | > 10 | > 10 | > 10
14 | COc1cc(OC)cc(-c2coc3c4c(ccc3c2=O)OC(C)(C)C=C4)c1 | > 10 | > 10 | > 10 | > 10 | > 10 | > 10
15 | CC(=O)c1ccc(-c2coc3c4c(ccc3c2=O)OC(C)(C)C=C4)cc1 | > 10 | > 10 | > 10 | > 10 | > 10 | > 10
16 | CC1(C)C=Cc2c(ccc3c(=O)c(-c4ccc(C#N)cc4)coc23)O1 | > 10 | > 10 | > 10 | > 10 | > 10 | > 10
17 | CC1(C)C=Cc2c(ccc3c(=O)c(-c4ccc5c(c4)OCCO5)coc23)O1 | > 10 | > 10 | > 10 | > 10 | > 10 | > 10
18 | CC1(C)C=Cc2c(ccc3c(=O)c(-c4cccc(C=O)c4)coc23)O1 | > 10 | > 10 | > 10 | > 10 | > 10 | > 10
19 | COc1ccc(-c2coc3c4c(ccc3c2=O)OC(C)(C)C=C4)cc1OC | > 10 | > 10 | > 10 | > 10 | > 10 | > 10
20 | CCOc1ccc(-c2coc3c4c(ccc3c2=O)OC(C)(C)C=C4)cc1 | > 10 | > 10 | > 10 | > 10 | > 10 | > 10

The next lines start with results.

Row | IC50 (HepG2) [µM] | IC50 (A-375) [µM] | IC50 (B16) [µM] | IC50 (U-251) [µM] | Compound | IC50 [1] [µM] | IC50 (HUVEC) [µM]
21 | 0.61 | 1.14 | > 10 | > 10 | COc1cc(OC)c(-c2coc3cc(OCc4cccc(C(F)(F)F)c4)ccc3c2=O)cc1OC | 3.4 | > 10
22 | 1.69 | 2.02 | 4.18 | > 10 | COc1cc(OC)c(-c2coc3cc(OCc4ccccc4Cl)ccc3c2=O)cc1OC | 2.45 | > 10
23 | > 10 | > 10 | > 10 | > 10 | COc1cc(OC)c(-c2coc3cc(OCCN4CCOCC4)ccc3c2=O)cc1OC | > 10 | > 10
24 | 0.87 | 1.12 | 4.4 | > 10 | COc1cc(OC)c(-c2coc3cc(OCc4cccc(Br)c4)ccc3c2=O)cc1OC | 1.2 | > 10
25 | > 10 | > 10 | > 10 | > 10 | COc1cccc(C(=O)Oc2ccc3c(=O)c(-c4cc(OC)c(OC)cc4OC)coc3c2)c1 | > 10 | > 10
26 | 4.95 | 3.68 | 4.5 | 6.45 | C#CCOc1ccc2c(=O)c(-c3cc(OC)c(OC)cc3OC)coc2c1 | 8.05 | > 10
27 | 3.45 | 4.75 | 5.1 | 5.9 | C=CCOc1ccc2c(=O)c(-c3cc(OC)c(OC)cc3OC)coc2c1 | 6.6 | > 10
28 | 1.05 | 1 | 1.18 | – | COc1cc(OC)c(-c2coc3cc(OCc4ccc(Br)cc4)ccc3c2=O)cc1OC | 1.98 | > 10
29 | 2.5 | > 10 | > 10 | 9.4 | COc1cc(OC)c(-c2coc3cc(OCc4ccc([N+](=O)[O-])cc4)ccc3c2=O)cc1OC | > 10 | > 10
30 | 2.04 | 2.64 | 5.2 | 9.4 | COc1ccc2c(=O)c(-c3cc(OC)c(OC)cc3OC)coc2c1 | 9.17 | > 10
31 | > 10 | 0.99 | 2.14 | 0.98 | COc1cc(OC)c(-c2coc3cc(OCc4ccccc4C#N)ccc3c2=O)cc1OC | > 10 | > 10
32 | 1.32 | 1.64 | 2.33 | 6.75 | COc1cc(OC)c(-c2coc3cc(OCc4ccccc4)ccc3c2=O)cc1OC | 2.28 | 9.75
33 | 0.89 | 2.28 | 5.4 | 3.75 | COc1cc(OC)c(-c2coc3cc(OCc4ccc(C(F)(F)F)cc4)ccc3c2=O)cc1OC | 2.44 | > 10
34 | 6.55 | > 10 | 8.55 | > 10 | COc1cc(OC)c(-c2coc3cc(OCc4ccccc4C(F)(F)F)ccc3c2=O)cc1OC | 4.76 | > 10
35 | 1.86 | 1.36 | 2.15 | 2 | COc1cc(OC)c(-c2coc3cc(OCc4ccccc4C)ccc3c2=O)cc1OC | 2.9 | 4.83
36 | > 10 | > 10 | > 10 | > 10 | COc1ccc(OC)c(-c2coc3c4c(ccc3c2=O)OC(C)(C)C=C4)c1 | > 10 | > 10
37 | 1.23 | 1.3 | 2.44 | 3.51 | COc1cc(OC)c(-c2coc3cc(OCc4cccc(F)c4)ccc3c2=O)cc1OC | 4.92 | 5.3
38 | 4.23 | 1.55 | 7 | 6.18 | COc1cc(OC)c(-c2coc3cc(OCc4ccc(C#N)cc4)ccc3c2=O)cc1OC | 4.22 | –
39 | 1 | 1.72 | 1.12 | 3.2 | COc1cc(OC)c(-c2coc3cc(OCc4ccc(F)cc4)ccc3c2=O)cc1OC | 0.95 | > 10
40 | 1.28 | 2.1 | 1.61 | 2.89 | COc1cc(OC)c(-c2coc3cc(OCc4ccccc4F)ccc3c2=O)cc1OC | 2.9 | 4.3
41 | > 10 | > 10 | > 10 | > 10 | COc1cc(OC)c(-c2coc3cc(OC(=O)Cc4cccc(C(F)(F)F)c4)ccc3c2=O)cc1OC | > 10 | > 10
42 | 2.18 | 2.85 | 8.9 | > 10 | COc1cc(OC)c(-c2coc3cc(OCc4ccccc4Br)ccc3c2=O)cc1OC | 4.55 | > 10
43 | > 10 | > 10 | > 10 | > 10 | CC1(C)C=Cc2c(ccc3c(=O)c(-c4cccc(C(F)(F)F)c4)coc23)O1 | > 10 | > 10
44 | 0.94 | 1.02 | 2.4 | 0.47 | COc1cc(OC)c(-c2coc3cc(OCc4ccc(Cl)cc4)ccc3c2=O)cc1OC | 4.45 | 4.4

Source: ChEMBL document CHEMBL3352483, “Synthesis, structure-activity relationships and biological evaluation of barbigerone analogues as anti-proliferative and anti-angiogenesis agents” (Bioorg Med Chem Lett, 2014)
